Assay results as given in ChEMBL document CHEMBL2016568, “Bromophenols as inhibitors of protein tyrosine phosphatase 1B with antidiabetic properties” (Bioorg Med Chem Lett, 2012).
Values belong to the molecule of their own block, whether it stands above or below them.

Assays:
[1] = target: T1, Tyrosine-protein phosphatase non-receptor type 1 (Homo sapiens) (UniProt P18031); assay: Inhibition of GST-tagged human recombinant PTB1B using pNPP as substrate at 20 ug/ml after 3 mins
T1 sequence (whole entry): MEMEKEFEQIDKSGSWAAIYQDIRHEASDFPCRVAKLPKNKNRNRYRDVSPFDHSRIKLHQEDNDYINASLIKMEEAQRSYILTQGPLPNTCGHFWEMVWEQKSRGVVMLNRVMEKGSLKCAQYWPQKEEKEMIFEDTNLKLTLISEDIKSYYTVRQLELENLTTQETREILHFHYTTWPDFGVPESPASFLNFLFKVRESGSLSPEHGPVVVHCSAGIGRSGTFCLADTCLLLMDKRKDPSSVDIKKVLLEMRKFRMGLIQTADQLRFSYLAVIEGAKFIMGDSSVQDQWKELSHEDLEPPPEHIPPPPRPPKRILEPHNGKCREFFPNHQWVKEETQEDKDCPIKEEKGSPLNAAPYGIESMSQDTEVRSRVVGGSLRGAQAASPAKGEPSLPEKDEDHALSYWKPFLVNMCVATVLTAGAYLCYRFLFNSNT

[2] = target: T2, Tyrosine-protein phosphatase non-receptor type 1 (Homo sapiens, UniProt P18031); assay: Inhibition of GST-tagged human recombinant PTB1B using pNPP as substrate after 3 mins
T2 sequence (P18031 whole entry): T1 sequence (whole entry)

[3] = target: T1, Tyrosine-protein phosphatase non-receptor type 1 (Homo sapiens); assay: Inhibition of GST-tagged human recombinant PTB1B using pNPP as substrate at 5 ug/ml after 3 mins
Mus musculus [4] = assay: Antidyslipidemic activity in C57BL/Ks db/db mouse assessed as reduction of total cholesterol level at 50 mg/kg, po after 2 weeks (reference value: 9.8 +/- 0.7 mmol/L); type: functional
Mus musculus [5] = assay: Antihyperglycemic activity in C57BL/Ks db/db mouse assessed as reduction of glycosylated hemoglobin level using HbA1c reagent at 50 mg/kg, po after 2 to 6 weeks relative to control; type: functional; set-up: scale not given: the % may be the effect or the level left
How it was run: (§1)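 HbA1c measured in C57BL/Ks db/db mice (n = 8 per group, 10 weeks old at start). Mice received oral doses suspended in 0.5% sodium carboxymethyl cellulose for six weeks, alongside a vehicle-treated model group. Results given as mean ± SD, compared against the model group.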

Mus musculus [6] = assay: Antidyslipidemic activity in C57BL/Ks db/db mouse assessed as reduction of triacylglycerol level at 50 mg/kg, po after 6 weeks (reference value: 1.56 +/- 0.17 mmol/L); type: functional
Mus musculus [7] = assay: Antihyperglycemic activity in C57BL/Ks db/db mouse assessed as reduction of plasma glucose level at 50 mg/kg, po after 2 to 6 weeks by glucometer relative to control; type: functional; set-up: scale not given: the % may be the effect or the level left
How it was run: (§2)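 db/db mice (C57BL/Ks, 10 weeks old, n = 8 per group) given compound orally in 0.5% sodium carboxymethyl cellulose for six weeks, with a vehicle model group. Postprandial blood glucose read weekly by glucometer. Baseline, 2-week and 6-week values given as mean ± SD. Percent decrease reported at 6 weeks, with statistics against the model group.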

Mus musculus [8] = assay: Antidyslipidemic activity in C57BL/Ks db/db mouse assessed as reduction of triacylglycerol level at 50 mg/kg, po after 2 weeks (reference value: 1.24 +/- 0.12 mmol/L); type: functional
Mus musculus [9] = assay: Antidyslipidemic activity in C57BL/Ks db/db mouse assessed as reduction of total cholesterol level at 50 mg/kg, po after 6 weeks (reference value: 9.2 +/- 1.2 mmol/L); type: functional
Mus musculus [10] = assay: Antidyslipidemic activity in C57BL/Ks db/db mouse assessed as reduction of total cholesterol level at 25 mg/kg, po after 2 weeks (reference value: 9.8 +/- 0.7 mmol/L); type: functional
[11] = target: T3, Tyrosine-protein phosphatase non-receptor type 2 (Homo sapiens, UniProt P17706); assay: Inhibition of TCPTP after 3 mins
T3 sequence (P17706 whole entry): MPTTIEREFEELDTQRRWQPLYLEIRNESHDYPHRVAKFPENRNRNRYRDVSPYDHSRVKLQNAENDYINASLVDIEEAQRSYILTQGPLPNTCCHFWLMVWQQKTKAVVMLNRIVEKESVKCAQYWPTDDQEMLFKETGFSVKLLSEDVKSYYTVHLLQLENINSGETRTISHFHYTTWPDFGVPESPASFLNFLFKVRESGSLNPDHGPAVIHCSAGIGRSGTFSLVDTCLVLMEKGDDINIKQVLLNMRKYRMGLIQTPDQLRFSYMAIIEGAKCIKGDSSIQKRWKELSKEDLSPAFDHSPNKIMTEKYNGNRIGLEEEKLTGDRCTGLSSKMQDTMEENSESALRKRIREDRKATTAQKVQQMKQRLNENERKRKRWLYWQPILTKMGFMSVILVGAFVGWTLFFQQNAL
How it was run: (§3)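 Selectivity assays run in the same system as PTP1B. Enzyme and inhibitor preincubated 3 min at 4 °C, then the reaction started by adding substrate. OMFP used as substrate for SHP1, SHP2 and LAR. IC50 derived by Hill-equation fit of percent inhibition against inhibitor concentration.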

Homo sapiens [12] = species on record: Homo sapiens; assay: Selectivity ratio of IC50 for SHP1 to IC50 for GST-tagged human recombinant PTB1B
Homo sapiens [13] = species on record: Homo sapiens; assay: Selectivity ratio of IC50 for LAR to IC50 for GST-tagged human recombinant PTB1B
Homo sapiens [14] = species on record: Homo sapiens; assay: Selectivity ratio of IC50 for TCPTP to IC50 for GST-tagged human recombinant PTB1B
Mus musculus [15] = assay: Antidyslipidemic activity in C57BL/Ks db/db mouse assessed as reduction of triacylglycerol level at 25 mg/kg, po after 6 weeks (reference value: 1.56 +/- 0.17 mmol/L); type: functional
[16] = target: T4, Tyrosine-protein phosphatase non-receptor type 11 (Homo sapiens, UniProt Q06124); assay: Inhibition of SHP2 using OMFP as substrate after 3 mins; how it was run: as §3
T4 sequence (Q06124 whole entry): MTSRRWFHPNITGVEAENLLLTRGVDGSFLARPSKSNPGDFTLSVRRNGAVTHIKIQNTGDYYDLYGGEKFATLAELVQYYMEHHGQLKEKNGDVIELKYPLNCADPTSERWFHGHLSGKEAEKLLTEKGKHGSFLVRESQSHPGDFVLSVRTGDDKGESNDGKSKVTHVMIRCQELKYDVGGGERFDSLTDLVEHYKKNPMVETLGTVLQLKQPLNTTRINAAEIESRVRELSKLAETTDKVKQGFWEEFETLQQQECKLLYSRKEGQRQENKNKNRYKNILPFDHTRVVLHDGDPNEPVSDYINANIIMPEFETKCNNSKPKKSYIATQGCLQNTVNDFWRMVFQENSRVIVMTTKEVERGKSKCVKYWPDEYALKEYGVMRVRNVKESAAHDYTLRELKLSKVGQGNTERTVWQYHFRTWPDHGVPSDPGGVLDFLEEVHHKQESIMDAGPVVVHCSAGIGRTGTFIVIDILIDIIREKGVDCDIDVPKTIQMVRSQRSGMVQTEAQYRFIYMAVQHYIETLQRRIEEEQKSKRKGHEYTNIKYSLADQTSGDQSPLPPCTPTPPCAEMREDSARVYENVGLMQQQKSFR

Mus musculus [17] = assay: Antihyperglycemic activity in C57BL/Ks db/db mouse assessed as reduction of glycosylated hemoglobin level using HbA1c reagent at 25 mg/kg, po after 2 to 6 weeks relative to control; type: functional; set-up: scale not given: the % may be the effect or the level left; how it was run: as §1
Mus musculus [18] = assay: Antihyperglycemic activity in C57BL/Ks db/db mouse assessed as reduction of plasma glucose level at 25 mg/kg, po after 2 to 6 weeks by glucometer relative to control; type: functional; set-up: scale not given: the % may be the effect or the level left; how it was run: as §2
Homo sapiens [19] = species on record: Homo sapiens; assay: Selectivity ratio of IC50 for SHP2 to IC50 for GST-tagged human recombinant PTB1B
Mus musculus [20] = assay: Toxicity in C57BL/Ks db/db mouse at 25 to 50 mg/kg, po after 2 to 6 weeks; type: organism-based; set-up: route oral; conditions: in vivo
Mus musculus [21] = assay: Antidyslipidemic activity in C57BL/Ks db/db mouse assessed as reduction of triacylglycerol level at 25 mg/kg, po after 2 weeks (reference value: 1.24 +/- 0.12 mmol/L); type: functional
Mus musculus [22] = assay: Antidyslipidemic activity in C57BL/Ks db/db mouse assessed as reduction of total cholesterol level at 25 mg/kg, po after 6 weeks (reference value: 9.2 +/- 1.2 mmol/L); type: functional
[23] = target: Receptor-type tyrosine-protein phosphatase F (Homo sapiens, UniProt P10586); assay: Inhibition of LAR using OMFP as substrate after 3 mins; how it was run: as §3
Receptor-type tyrosine-protein phosphatase F, sequence (P10586 whole entry): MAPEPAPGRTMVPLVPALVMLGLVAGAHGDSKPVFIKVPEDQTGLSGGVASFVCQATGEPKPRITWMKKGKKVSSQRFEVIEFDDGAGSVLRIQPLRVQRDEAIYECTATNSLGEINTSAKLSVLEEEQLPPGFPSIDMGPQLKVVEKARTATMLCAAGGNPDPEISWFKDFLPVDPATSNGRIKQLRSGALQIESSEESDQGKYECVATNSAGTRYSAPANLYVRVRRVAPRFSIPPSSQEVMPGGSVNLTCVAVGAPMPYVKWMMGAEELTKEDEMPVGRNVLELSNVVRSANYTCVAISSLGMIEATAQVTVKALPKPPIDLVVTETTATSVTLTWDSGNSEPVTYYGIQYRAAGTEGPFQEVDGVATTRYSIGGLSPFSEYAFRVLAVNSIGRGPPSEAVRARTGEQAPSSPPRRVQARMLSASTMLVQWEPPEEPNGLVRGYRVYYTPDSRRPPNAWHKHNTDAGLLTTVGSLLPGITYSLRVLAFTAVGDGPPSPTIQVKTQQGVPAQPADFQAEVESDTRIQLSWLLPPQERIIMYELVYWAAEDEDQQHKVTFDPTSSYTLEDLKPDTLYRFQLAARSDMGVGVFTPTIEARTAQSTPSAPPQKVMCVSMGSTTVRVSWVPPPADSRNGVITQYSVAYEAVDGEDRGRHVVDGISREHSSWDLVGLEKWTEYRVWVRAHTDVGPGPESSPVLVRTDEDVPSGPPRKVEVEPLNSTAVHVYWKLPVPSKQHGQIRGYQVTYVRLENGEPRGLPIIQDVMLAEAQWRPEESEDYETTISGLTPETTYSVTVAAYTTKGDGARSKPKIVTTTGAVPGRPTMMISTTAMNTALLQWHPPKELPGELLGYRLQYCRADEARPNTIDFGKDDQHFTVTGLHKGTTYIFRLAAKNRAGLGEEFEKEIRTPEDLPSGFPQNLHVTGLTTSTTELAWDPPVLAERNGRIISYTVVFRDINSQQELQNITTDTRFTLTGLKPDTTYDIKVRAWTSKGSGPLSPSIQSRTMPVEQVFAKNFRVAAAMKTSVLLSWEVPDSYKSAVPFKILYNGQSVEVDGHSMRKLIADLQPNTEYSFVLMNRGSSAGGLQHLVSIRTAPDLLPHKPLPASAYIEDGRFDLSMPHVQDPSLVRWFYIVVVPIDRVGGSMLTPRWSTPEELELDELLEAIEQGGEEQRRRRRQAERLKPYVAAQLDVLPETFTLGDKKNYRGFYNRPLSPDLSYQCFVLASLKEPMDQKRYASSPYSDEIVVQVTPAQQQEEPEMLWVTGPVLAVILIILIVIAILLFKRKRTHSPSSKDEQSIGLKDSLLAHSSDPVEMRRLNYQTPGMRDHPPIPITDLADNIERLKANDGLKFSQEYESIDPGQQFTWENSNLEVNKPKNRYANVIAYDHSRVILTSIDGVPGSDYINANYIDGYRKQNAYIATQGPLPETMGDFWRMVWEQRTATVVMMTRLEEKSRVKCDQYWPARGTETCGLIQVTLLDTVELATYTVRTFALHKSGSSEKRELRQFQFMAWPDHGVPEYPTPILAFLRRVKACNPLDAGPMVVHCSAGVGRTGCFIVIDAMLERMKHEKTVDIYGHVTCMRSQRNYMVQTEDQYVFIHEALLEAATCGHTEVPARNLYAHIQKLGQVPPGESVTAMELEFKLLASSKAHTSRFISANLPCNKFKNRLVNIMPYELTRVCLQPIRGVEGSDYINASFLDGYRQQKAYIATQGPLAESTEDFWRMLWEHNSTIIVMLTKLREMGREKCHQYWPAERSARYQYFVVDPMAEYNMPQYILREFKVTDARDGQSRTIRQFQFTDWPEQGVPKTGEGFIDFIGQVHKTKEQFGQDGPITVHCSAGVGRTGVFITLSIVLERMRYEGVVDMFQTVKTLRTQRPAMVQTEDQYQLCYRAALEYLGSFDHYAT

[24] = target: Tyrosine-protein phosphatase non-receptor type 6 (Homo sapiens, UniProt P29350); assay: Inhibition of SHP1 using OMFP as substrate after 3 mins; how it was run: as §3
Tyrosine-protein phosphatase non-receptor type 6, sequence (P29350 whole entry): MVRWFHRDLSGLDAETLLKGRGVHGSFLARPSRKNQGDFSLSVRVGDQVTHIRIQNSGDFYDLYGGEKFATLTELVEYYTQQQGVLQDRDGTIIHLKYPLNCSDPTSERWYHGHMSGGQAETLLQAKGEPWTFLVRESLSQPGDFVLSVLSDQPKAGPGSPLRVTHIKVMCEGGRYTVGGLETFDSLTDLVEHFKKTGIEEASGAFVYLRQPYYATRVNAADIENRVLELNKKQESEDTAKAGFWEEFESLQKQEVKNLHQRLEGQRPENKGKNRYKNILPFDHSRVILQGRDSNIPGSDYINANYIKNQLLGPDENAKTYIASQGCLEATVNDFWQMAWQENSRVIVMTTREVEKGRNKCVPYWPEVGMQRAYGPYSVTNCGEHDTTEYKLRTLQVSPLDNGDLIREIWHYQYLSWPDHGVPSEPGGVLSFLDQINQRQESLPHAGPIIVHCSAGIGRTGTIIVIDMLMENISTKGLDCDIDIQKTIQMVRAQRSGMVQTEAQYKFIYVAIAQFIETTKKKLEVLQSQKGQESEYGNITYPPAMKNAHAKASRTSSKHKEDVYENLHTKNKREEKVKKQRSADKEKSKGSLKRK

SMILES: O=C(c1cc(O)c(O)cc1Br)c1cc(O)c(O)cc1Br
inhibition [1]: 8.74%

SMILES: COc1ccc(Cc2ccc(OC)c(OC)c2)cc1OC
inhibition [1]: 38.4%

SMILES: O=C(c1cc(O)c(O)c(Br)c1Br)c1c(Br)c(O)c(O)c(Br)c1Br
IC50 [2]: 2450 nM
inhibition [1]: 95.1%
inhibition [3]: 72.1%

SMILES: CN(CCOc1ccc(CC2SC(=O)NC2=O)cc1)c1ccccn1 (stereo unspecified) [ROSIGLITAZONE]
Activity (Mus musculus [4]): 6.5 mmol/L
Activity (Mus musculus [5]): 2.56%
Activity (Mus musculus [6]): 1.29 mmol/L
Activity (Mus musculus [7]): 48.4%
Activity (Mus musculus [8]): 1.06 mmol/L
Activity (Mus musculus [9]): 7.7 mmol/L

SMILES: O=C(c1cc(O)c(O)c(Br)c1Br)c1cc(O)c(O)c(Br)c1Br
inhibition [1]: 20.3%

SMILES: COc1cc(C(=O)c2cc(OC)c(OC)c(Br)c2Br)c(Br)c(Br)c1OC
inhibition [1]: 21.4%

SMILES: COc1cc(C(=O)c2c(Br)c(Br)c(OC)c(OC)c2Br)c(Br)c(Br)c1OC
IC50 [2]: 3260 nM
inhibition [1]: 69.8%
inhibition [3]: 50.6%

SMILES: Oc1ccc(Cc2ccc(O)c(O)c2)cc1O
inhibition [1]: 9.27%

SMILES: COc1cc(Br)c(C(=O)c2cc(OC)c(OC)cc2Br)cc1OC
inhibition [1]: 33.6%

SMILES: Oc1cc(Br)c(Cc2cc(O)c(O)cc2Br)cc1O
inhibition [1]: 20.9%

SMILES: Oc1c(O)c(Br)c(Cc2c(Br)c(O)c(O)c(Br)c2Br)c(Br)c1Br
Activity (Mus musculus [10]): 8.3 mmol/L
IC50 [11]: > 50 µM
Ratio IC50 (Homo sapiens [12]): > 70
Ratio IC50 (Homo sapiens [13]): > 70
Ratio IC50 (Homo sapiens [14]): > 70
Activity (Mus musculus [15]): 1.45 mmol/L
IC50 [2]: 680 nM
IC50 [16]: > 50 µM
Activity (Mus musculus [4]): 7.1 mmol/L
Activity (Mus musculus [17]): 3.05%
Activity (Mus musculus [5]): 3.05%
Activity (Mus musculus [18]): 33.5%
Ratio IC50 (Homo sapiens [19]): > 70
Activity (Mus musculus [6]): 1.51 mmol/L
Activity (Mus musculus [7]): 40.4%
inhibition [1]: 101%
Activity (Mus musculus [20]): Non-toxic
Activity (Mus musculus [8]): 1.28 mmol/L
inhibition [3]: 86.7%
Activity (Mus musculus [9]): 8.4 mmol/L
Activity (Mus musculus [21]): 1.2 mmol/L
Activity (Mus musculus [22]): 9.1 mmol/L
IC50 [23]: > 50 µM
IC50 [24]: > 50 µM

SMILES: COc1cc(Cc2c(Br)c(Br)c(OC)c(OC)c2Br)c(Br)c(Br)c1OC
inhibition [1]: 98.7%
inhibition [3]: 49.3%

SMILES: Oc1ccc(Cc2cc(O)c(O)cc2Br)cc1O
inhibition [1]: 12.2%

SMILES: O=C(c1ccc(O)c(O)c1)c1ccc(O)c(O)c1
inhibition [1]: 13.5%

SMILES: O=C(c1ccc(O)c(O)c1)c1cc(O)c(O)cc1Br
inhibition [1]: 11.2%

SMILES: COc1ccc(C(=O)c2cc(OC)c(OC)cc2Br)cc1OC
inhibition [1]: 13%

SMILES: COc1cc(Br)c(C(=O)c2cc(OC)c(OC)c(Br)c2Br)cc1OC
inhibition [1]: 37.5%

SMILES: COc1ccc(Cc2cc(OC)c(OC)cc2Br)cc1OC
inhibition [1]: 14.4%

SMILES: Oc1cc(Cc2cc(O)c(O)c(Br)c2Br)c(Br)c(Br)c1O
IC50 [2]: 2420 nM
inhibition [1]: 91.3%
inhibition [3]: 38.9%

SMILES: COc1ccc(C(=O)c2ccc(OC)c(OC)c2)cc1OC
inhibition [1]: 2.72%

Continued, values first:

inhibition [1]: 42.7%
SMILES: O=C(c1cc(O)c(O)cc1Br)c1cc(O)c(O)c(Br)c1Br

inhibition [1]: 52.5%
inhibition [3]: 40.2%
SMILES: COc1cc(Br)c(Cc2cc(OC)c(OC)c(Br)c2Br)cc1OC

inhibition [1]: 60.4%
inhibition [3]: 28.9%
SMILES: COc1cc(Cc2cc(OC)c(OC)c(Br)c2Br)c(Br)c(Br)c1OC

inhibition [1]: 96.9%
inhibition [3]: 37.9%
SMILES: COc1c(Br)c(Br)c(Cc2c(Br)c(Br)c(OC)c(OC)c2Br)c(Br)c1OC

IC50 [2]: 2020 nM
inhibition [1]: 105%
inhibition [3]: 47.8%
SMILES: COc1c(Br)c(Br)c(C(=O)c2c(Br)c(Br)c(OC)c(OC)c2Br)c(Br)c1OC

inhibition [1]: 78.6%
inhibition [3]: 29.2%
SMILES: O=C(c1c(Br)c(O)c(O)c(Br)c1Br)c1c(Br)c(O)c(O)c(Br)c1Br

inhibition [1]: 92.3%
inhibition [3]: 45.3%
SMILES: Oc1cc(Cc2c(Br)c(O)c(O)c(Br)c2Br)c(Br)c(Br)c1O

inhibition [1]: 33.6%
SMILES: COc1cc(Br)c(Cc2cc(OC)c(OC)cc2Br)cc1OC

inhibition [1]: 40.5%
SMILES: Oc1cc(Br)c(Cc2cc(O)c(O)c(Br)c2Br)cc1O
